Screening data as filed in PubChem BioAssay.
Shown are actives, neighbours in structure and some others; about 8.4% of the full set was active somewhere.
Cav3 T inh – blocks human Cav3.2 T-type calcium channel; hit rate 4% among 100,000; AID 449739; Cav3.2-expressing cells, Fluo-4 calcium fluorescence FDSS; active compounds read low; B-score at 10 µM; O95180;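 active = single-dose well whose peak fluorescence ratio is a statistical outlier from its plate by either plate-standardised score or position-corrected B-score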
PostGolgi ctrl – inhibits growth of the yeast control strain; efflux-deficient yeast background strain, growth absorbance A615, 16 h; hit rate 5% among 98,000; inhibition, % at 10 µM
E coli WT exp – blocks growth of wild type E. coli BW25113; OD600 absorbance; AID 710; hit rate 0.15% among 98,000; growth inhibition, % at 100 µM;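 active = growth inhibition above about 50% at one test dose, limit read from the data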;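 also: growth measured after 20 h incubation at 37 °C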
tolC growth inh – blocks growth of E. coli BW25113 tolC mutant | OD615 | hit rate 2.2% among 65,000 | growth inhibition, % at 10 µM (by protocol) | AID 573;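 active = growth inhibition at or above a cutoff equal to the mean over every tested compound plus 3 SD, cut at about 60% in these data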;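 also: growth measured after 20 h incubation at 37 °C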
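Assay system: tolC-deleted E. coli BW25113. Medium: kanamycin-containing LB broth (50 µg/mL). Dosing: 10 µM final, single dose. Timing: bacterial growth with compound for 20 h at 37 °C. Detection: A615 absorbance measurement. Read-out basis: growth inhibition in percent.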
PostGolgi yeast – growth inhibition of a yeast mutant, post-Golgi transport screen | inhibition, % at 10 µM | post-Golgi transport phenotypic cell assay | hit rate 0.9% among 98,000;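 also: yeast cells grown in 1536-well plates; yeast grown about 18 h at 30C before absorbance read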
Numbers without * were called inactive; / = no result given. Rule as the data show it, unless noted: active = inhibition above about 30%; inactive = the rest.

SMILES	Cav3 T inh	PostGolgi ctrl	E coli WT exp	tolC growth inh	PostGolgi yeast
CCO[C@@H]1OC(C(=O)NC2CC2)=C[C@H](c2csc3ccccc23)[C@H]1CCCO	-1.84	/	/	/	/
O=C(c1cn(-c2ccccc2)nc1-c1ccncc1)n1nnc2ccccc21	0.485	/	/	-10.6	/
Cc1ccc(C)c(Cc2c(C)nc3c(C(=O)NCc4ccc5c(c4)OCO5)cnn3c2C)c1	/	56.5*	-2.0	/	4.5
O=C(N/N=C/c1ccc(O)c(O)c1O)/C(=C/c1ccc([N+](=O)[O-])cc1)NC(=O)c1ccccc1	-0.931	-8.5	39.0	/	-13.1
O=S(=O)(Nc1ccc(S(=O)(=O)N2CCOCC2)cc1)c1ccccc1	1.59	-0.6	3.0	1.4	-0.2
CCOC(=O)C1CCN(C(c2cc3c(C)ccc(C)c3[nH]c2=O)c2nnnn2C2CCCCC2)CC1 (stereo not drawn)	0.899	30.2*	-7.0	35.2	5.5
CCN(CC)S(=O)(=O)c1ccc(NC(=O)Cn2c(=O)sc3ccccc32)cc1	-6.05*	19.1	-7.0	47.2	8.9
CC(=C/c1ccccc1)/C=N/n1c(-c2ccco2)n[nH]c1=S	-2.77	33.4*	1.0	/	8.6
CCCCOC(=O)Nc1cc(C(=O)OC)ccc1C(=O)OC	-2	9.9	-1.0	66.6*	4.7
O=C1NCC(=O)N2CCC[C@@H]12	0.464	/	/	/	/
Cn1cc(C(=O)c2ccc(Cl)cc2)cc1-c1nc2ccccc2n1C	/	40.0*	-12.0	53.6	9.0
Cc1cccc(C)c1NC(=S)N1CCC(N(C)CC2CCCO2)CC1 (stereo not drawn)	1.17	3.6	3.0	/	4.8
O=C(Nc1ccc(S(=O)(=O)N2CCOCC2)cc1)c1ccc(CN2CCc3ccccc3C2)cc1	-0.703	-0.7	-3.0	/	-0.2
COc1cc(OC)c(C2N(c3ccc(Cl)cc3)C(=O)C3CCCN32)cc1OC (stereo not drawn)	-0.516	12.6	9.0	-13.0	-6.2
CCOc1ccc(N/N=C(/C#N)C(N)=O)cc1	-0.357	89.6*	0.0	/	104.2*
COc1cc2oc3ccccc3c2cc1N(CC(=O)N1CCCCC1)S(=O)(=O)c1ccc(C)cc1	-0.489	42.8*	-11.0	/	-2.5
CC(=O)c1cccc(NC(=O)CCS(=O)(=O)c2cccc3nsnc23)c1	0.0425	33.5*	4.0	/	-2.5
CN1/C(=C/C(=O)C2CCC2)Sc2ccccc21	-0.291	-2.1	16.0	1.4	21.0
OCCN1CCOCCN(CCO)CCOCC1	0.289	0.3	-5.0	-20.6	-3.9
CC(C)(NO)/C(=N/O)c1cccs1	-0.0366	5.3	-5.0	-13.2	1.1
O=C(NCCc1ccccc1F)[C@@H]1CSC2c3ccccc3C(=O)N21 (stereo partly drawn)	-8.21*	1.9	-7.0	-4.7	-9.3
Cc1ccc(-n2c(Cc3cccn3C)nnc2SCC(=O)Nc2ccc3c(c2)OCO3)cc1	-3.91*	7.5	1.0	26.4	-0.2
COc1ccc(Cl)cc1N(CC(=O)Nc1cccc(SC)c1)S(C)(=O)=O	-2.84	11.6	-17.0	/	-2.3
O=C(NNC1=C(C(=O)C(F)(F)F)CCC1)c1cccc(Cl)c1	-7.56*	7.0	32.0	/	2.9
Cc1nc(N)sc1-c1csc(Nc2ccc(Cl)cn2)n1	-0.257	41.7*	-9.0	19.7	-3.9
SMILES	Cav3 T inh	PostGolgi ctrl	E coli WT exp	tolC growth inh	PostGolgi yeast
C=CCn1c(SCC(N)=O)nnc1-c1cc(Br)ccc1O	0.878	5.7	2.0	8.7	-3.9
CC(C)(C)c1ccc(C(=O)CCCSC2=C(C#N)C(c3ccco3)C3=C(CCCC3=O)N2)cc1 (stereo not drawn)	-4.31*	-6.7	-22.0	79.6*	2.0
Cc1cc(Cl)c(S(=O)(=O)N2CCN(c3ccc(F)cc3)CC2)cc1OCC(=O)NC1CCCCC1	-5.22*	3.4	-10.0	/	2.9
C/C(=N\S(=O)(=O)c1ccc(C)cc1)N1CCN(S(=O)(=O)c2ccccc2)C1	/	31.5*	3.0	-4.0	1.6
Cc1nn(-c2ccccc2)c(C)c1/C=N/NC(=O)c1cc(-c2ccc(Br)s2)[nH]n1	-3.01	64.4*	6.0	/	6.1
C=CCSc1nnc(-c2nnc(SCC=C)n2-c2ccccc2)n1-c1ccccc1	-1.57	33.0*	-5.0	/	6.2
N#Cc1cn(Cc2cccc(Cl)c2)c2ccccc12	-4.14	23.8	2.0	97.1*	-3.0
O=c1c(-c2ccc3c(c2)OCCO3)coc2cc(O)cc(O)c12	0.069	3.4	1.0	48.6	-3.5
Cc1cccc(-c2noc(CN(C(=O)c3ccc(Br)o3)C(C)C)n2)c1	-4.71*	33.2*	-11.0	62.7*	-1.6
c1ccc(C(c2ccccc2)N2CCN(Cc3nnnn3C3CCCC3)CC2)cc1	/	21.7	-5.0	49.1	1.4
COC(=O)[C@@H]1C[C@H]1[C@@H](NC(=O)c1cc(C)on1)c1ccccc1	0.371	/	/	/	/
CC(C)CC(=O)O/N=C1\C(=O)N(c2ccccc2)c2ccccc21	0.191	21.8	-6.0	/	2.3
